We go through six compounds from paper PMC5430754 (Acta Pharmaceutica Sinica. B, 2017).

Like-named read-outs stand apart in the source and are kept apart here.

One test deals with sucrase (Rattus norvegicus, UniProt P23739). The test can be described thus: α-glucosidase. In kind it is biochemical. Conditions: for Sucrase Inhibition (%): at the concentration of 10^—5 mol/L.
The test system of a further test is maltase. Nature of the test: α-glucosidase. Conditions: for Maltase Inhibition (%): at the concentration of 10^—5 mol/L; for IC50: read-out: Maltase IC50, isolated compounds. In kind it is biochemical, Rat. Summed up: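 Rat small-intestinal brush-border membrane vesicles, suspended in 0.1 mol/L phosphate buffer pH 6.0, served as the α-glucosidase source. Enzyme, substrate and test compound were incubated in the same buffer for 30 min at 37 °C. The reaction was stopped by heating to 80–85 °C for 3 min. Released glucose was measured by the glucose oxidase method. Triplicates at five concentrations gave IC50 from dose–response curves; % inhibition was measured at 10⁻⁵ mol/L.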

Test [1] concerns the target T1, porcine pancreatic lipase (Sus scrofa, UniProt P00591).
T1 sequence (P00591 1-450): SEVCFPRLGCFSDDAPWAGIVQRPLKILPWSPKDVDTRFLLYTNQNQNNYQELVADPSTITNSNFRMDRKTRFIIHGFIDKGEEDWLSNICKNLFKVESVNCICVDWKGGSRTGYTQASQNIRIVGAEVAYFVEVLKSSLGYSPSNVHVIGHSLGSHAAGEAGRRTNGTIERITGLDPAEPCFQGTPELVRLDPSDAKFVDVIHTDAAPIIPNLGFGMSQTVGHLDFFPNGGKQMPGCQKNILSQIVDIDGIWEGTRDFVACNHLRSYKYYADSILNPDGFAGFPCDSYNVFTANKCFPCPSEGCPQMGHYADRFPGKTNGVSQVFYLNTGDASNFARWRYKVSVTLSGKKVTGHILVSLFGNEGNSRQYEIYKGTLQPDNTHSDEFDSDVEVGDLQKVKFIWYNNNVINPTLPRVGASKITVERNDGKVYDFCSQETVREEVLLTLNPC
The test can be described thus: lipase inhibitory activity. Format: biochemical. The note with it: for Lipase Inhibition (%): at the concentration of 10^—5 mol/L; for inhibition at 10 µM: 1 h, read-out: Lipase Inhibition (%).

Setting [2] is: read-out: Sucrase IC50, isolated compounds.

sucrase, sequence (P23739 whole entry): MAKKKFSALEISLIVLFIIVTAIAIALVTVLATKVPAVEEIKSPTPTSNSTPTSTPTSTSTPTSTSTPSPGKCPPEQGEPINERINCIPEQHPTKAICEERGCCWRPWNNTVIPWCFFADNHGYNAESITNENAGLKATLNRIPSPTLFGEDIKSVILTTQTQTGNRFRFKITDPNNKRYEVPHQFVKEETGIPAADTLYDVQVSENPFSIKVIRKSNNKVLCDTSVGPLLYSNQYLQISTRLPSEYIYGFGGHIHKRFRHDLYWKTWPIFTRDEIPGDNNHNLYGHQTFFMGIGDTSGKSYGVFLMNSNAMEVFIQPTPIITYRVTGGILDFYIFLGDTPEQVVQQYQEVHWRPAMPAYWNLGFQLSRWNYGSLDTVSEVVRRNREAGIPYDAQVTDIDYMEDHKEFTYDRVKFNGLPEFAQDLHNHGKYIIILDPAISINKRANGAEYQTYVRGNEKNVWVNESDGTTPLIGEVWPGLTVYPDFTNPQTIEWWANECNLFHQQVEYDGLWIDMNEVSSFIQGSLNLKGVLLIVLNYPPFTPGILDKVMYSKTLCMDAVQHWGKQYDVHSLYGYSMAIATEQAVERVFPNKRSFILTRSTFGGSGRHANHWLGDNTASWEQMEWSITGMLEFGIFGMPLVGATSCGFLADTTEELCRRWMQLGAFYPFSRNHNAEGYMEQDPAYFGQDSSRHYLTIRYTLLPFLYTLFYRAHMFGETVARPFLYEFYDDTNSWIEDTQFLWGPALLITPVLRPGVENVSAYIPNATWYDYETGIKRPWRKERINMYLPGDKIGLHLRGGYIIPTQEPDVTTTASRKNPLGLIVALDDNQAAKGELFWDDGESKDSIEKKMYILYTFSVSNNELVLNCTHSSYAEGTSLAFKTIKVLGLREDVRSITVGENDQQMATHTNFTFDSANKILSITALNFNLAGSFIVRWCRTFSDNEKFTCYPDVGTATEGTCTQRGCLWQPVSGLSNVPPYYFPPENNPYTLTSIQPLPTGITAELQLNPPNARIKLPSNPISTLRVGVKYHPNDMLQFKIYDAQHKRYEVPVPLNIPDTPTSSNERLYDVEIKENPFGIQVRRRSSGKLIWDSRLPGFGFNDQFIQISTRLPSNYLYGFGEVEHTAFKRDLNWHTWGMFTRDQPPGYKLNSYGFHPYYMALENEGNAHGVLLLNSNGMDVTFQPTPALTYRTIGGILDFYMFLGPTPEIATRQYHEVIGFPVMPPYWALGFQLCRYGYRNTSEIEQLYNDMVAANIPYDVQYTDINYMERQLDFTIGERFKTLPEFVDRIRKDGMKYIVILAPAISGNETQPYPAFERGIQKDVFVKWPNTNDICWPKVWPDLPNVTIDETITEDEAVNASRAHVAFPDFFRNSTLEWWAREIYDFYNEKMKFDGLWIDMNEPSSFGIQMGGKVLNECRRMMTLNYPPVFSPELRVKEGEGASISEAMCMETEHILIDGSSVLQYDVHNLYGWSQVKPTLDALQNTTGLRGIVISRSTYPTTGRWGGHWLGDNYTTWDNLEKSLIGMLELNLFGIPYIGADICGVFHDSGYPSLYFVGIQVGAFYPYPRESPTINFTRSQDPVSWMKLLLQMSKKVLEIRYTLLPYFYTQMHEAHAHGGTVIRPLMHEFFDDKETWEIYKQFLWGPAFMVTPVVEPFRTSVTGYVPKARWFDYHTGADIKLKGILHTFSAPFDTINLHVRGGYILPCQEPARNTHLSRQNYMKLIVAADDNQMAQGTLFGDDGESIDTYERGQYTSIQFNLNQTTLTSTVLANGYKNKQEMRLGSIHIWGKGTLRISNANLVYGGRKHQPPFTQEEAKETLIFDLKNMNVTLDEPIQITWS

Consider `O=C(/C=C\c1ccc(O)cc1)O[C@@H]1Cc2c(O)cc(O)cc2O[C@@H]1c1ccc(O)c(O)c1` [Compound 1, (–)-epicatechin-3-O-(Z)-coumarate], for which the “Sucrase Inhibition (%)” value at sucrase stood at 45.4%. In the test on maltase, the “Maltase Inhibition (%)” value came out at 71.8% and the half-maximal inhibitory concentration (IC50) came out at 49.7 µM. Besides, the “Lipase Inhibition (%)” value in test [1] amounted to 42.6%.

On to `O=C(/C=C/c1ccc(O)cc1)O[C@@H]1Cc2c(O)cc(O)cc2O[C@@H]1c1ccc(O)c(O)c1` [Compound 2, (–)-epicatechin-3-O-(E)-coumarate], for which the “Sucrase Inhibition (%)” value on sucrase is given as 71.3%. In addition, the 50% inhibitory concentration (IC50) on sucrase (setting [2]) is 62.1 µM. Moreover, the “Lipase Inhibition (%)” value in test [1] worked out at 41.6%.

In the case of `O=C(/C=C/c1ccc(O)c(O)c1)O[C@@H]1Cc2c(O)cc(O)cc2O[C@@H]1c1ccc(O)c(O)c1` [Compound 3, (–)-epicatechin-3-O-(E)-caffeate], the “Sucrase Inhibition (%)” value at sucrase was determined as 64.5%. In addition, the IC50 at sucrase (setting [2]) amounted to 107 µM. For the same compound, the “Lipase Inhibition (%)” value in test [1] came to 36.3%.

Consider `Oc1cc(O)c2c(c1)O[C@H](c1ccc(O)c(O)c1)[C@@H](O)C2` [Compound 4, (+)-catechin], for which, on sucrase, the “Sucrase Inhibition (%)” value is 21.5%. For the same compound, the “Maltase Inhibition (%)” value in the test with maltase was determined as 16.1%. Further, the “Lipase Inhibition (%)” value in test [1] worked out at 64.9%. Moreover, the IC50 in test [1] (read-out: Lipase IC50, isolated compounds) stood at 39.7 µM.

As to `O=C1c2c(O)cc(O)cc2O[C@H](c2cc(O)c(O)c(O)c2)[C@H]1O` [Compound 5, ampelopsin], the 50% inhibitory concentration (IC50) is 74.6 µM against sucrase, 200 µM on maltase and 20.4 µM in test [1]. Also, the inhibition at 10 µM at sucrase (0.5 h, read-out: Sucrase Inhibition (%)) was determined as 90.4%; in test [1] it was 92.1%. Besides, the “Maltase Inhibition (%)” value in the test with maltase turned out to be 92.0%.

For the compound `Oc1cc(O)c2c(c1)O[C@H](c1ccc(O)c(O)c1)[C@H](O)C2` [Compound 6, (–)-epicatechin], the “Maltase Inhibition (%)” value in the test on maltase was determined as 48.5%. Moreover, in test [1], the half-maximal inhibitory concentration (IC50) was determined as 32.2 µM and the inhibition at 10 µM came to 70.4%.
